This note sets out measurements from ChEMBL document CHEMBL5038571, “Design and Synthesis of EZH2-Based PROTACs to Degrade the PRC2 Complex for Targeting the Noncatalytic Activity of EZH2” (J Med Chem, 2021).

Active and inactive are the calls of the source. No cut-off for these calls is given here.

As a reminder, the IC50 is the midpoint of a concentration-inhibition curve.

In experiment [1] the target is Histone-lysine N-methyltransferase EZH2 (Homo sapiens, UniProt Q15910). Format: cell-based, Sf9.
Experiment [2] concerns NCI-H1299. As to the kind of experiment: Downregulation of […] mRNA expression in human NCI-H1299 cells at 10 uM incubated for 48 hrs by qRT-PCR analysis. Format: functional, cell-based. Put shortly:
(§1)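 Cells treated 48 h. Total RNA extracted with Trizol, reverse-transcribed, and SYBR RT-qPCR run: 95 °C 30 s, then 40 cycles of 95 °C 6 s and 60 °C 20 s. mRNA normalized to the DMSO-treated group. Mean SD of three independent experiments, t-test versus DMSO.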
For orientation: Quantitative PCR measures a nucleic acid by following its amplification.

Experiment [3] deals with WSUDLCL2. As to the kind of experiment: Antiproliferative activity against human WSUDLCL2 cells harboring EZH2-Y641F mutant assessed as inhibition of cell growth at 10 uM incubated for 9 days by optical microscopic analysis. It is filed as functional, cell-based. The conditions noted are these: time 9.0 day. Put shortly: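 WSU-DLCL-2 cells seeded at 5 × 10³ per well, incubated 24 h, then exposed to 10 μM compound for 9 days with medium refreshed. Cells photographed and counted on days 1, 3, 5, 7 and 9. Mean SD of three independent experiments, t-test versus DMSO.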

Experiment [4] has as its system MDA-MB-468. As to the kind of experiment: Downregulation of CEP76 mRNA expression in human MDA-MB-468 cells at 10 uM incubated for 48 hrs by qRT-PCR analysis. Format: functional, cell-based. Put shortly: as §1
The subject of experiment [5] is NCI-H1299. Briefly: Downregulation of TACC3 mRNA expression in human NCI-H1299 cells at 10 uM incubated for 48 hrs by qRT-PCR analysis. Format: functional, cell-based. Put shortly: as §1
For experiment [6], the system named is NCI-H1299. As to the kind of experiment: Downregulation of CHEK1 mRNA expression in human NCI-H1299 cells at 10 uM incubated for 48 hrs by qRT-PCR analysis. It is filed as functional, cell-based. The procedure, abridged: as §1
The test system of experiment [7] is MDA-MB-468. Briefly: Downregulation of […] mRNA expression in human MDA-MB-468 cells at 10 uM incubated for 48 hrs by qRT-PCR analysis. Format: functional, cell-based. Put shortly: as §1
Experiment [8] has as its system MDA-MB-468. As to the kind of experiment: Downregulation of CHEK1 mRNA expression in human MDA-MB-468 cells at 10 uM incubated for 48 hrs by qRT-PCR analysis. Format: functional, cell-based. The procedure, abridged: as §1
The test system of experiment [9] is NCI-H1299. Briefly: Downregulation of ARL6IP mRNA expression in human NCI-H1299 cells at 10 uM incubated for 48 hrs by qRT-PCR analysis. Format: functional, cell-based. The procedure, abridged: as §1
Experiment [10] concerns NCI-H1299. Briefly: Antiproliferative activity against human NCI-H1299 cells harboring SWI/SNF mutant assessed as inhibition of cell growth at 10 uM treated for 9 days by optical microscopic analysis. It is filed as functional, cell-based. Conditions: time 9.0 day. Put shortly: (§2)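 Cells seeded at 5 × 10³ per well, grown 24 h, then exposed to compound at 10 μM for 9 days with medium refreshed. Cells were photographed and counted on days 1, 3, 5, 7 and 9. For lines 1-2, EZH2-targeting or control shRNA was induced in the cells. Mean SD of three independent experiments; t-test against control.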

The subject of experiment [11] is A549. As to the kind of experiment: Downregulation of TACC3 mRNA expression in human A549 cells at 10 uM incubated for 48 hrs by qRT-PCR analysis. It is filed as functional, cell-based. Put shortly:
as §1

In experiment [12] the test system is A549. Briefly: Downregulation of CHEK1 mRNA expression in human A549 cells at 10 uM incubated for 48 hrs by qRT-PCR analysis. Format: functional, cell-based. The procedure, abridged: as §1
For experiment [13], the system named is NCI-H1299. Briefly: Downregulation of CENPK mRNA expression in human NCI-H1299 cells at 10 uM incubated for 48 hrs by qRT-PCR analysis. It is filed as functional, cell-based. Put shortly:
as §1

Experiment [14] has as its system A549. Briefly: Antiproliferative activity against human A549 cells harboring SWI/SNF mutant assessed as inhibition of cell growth at 10 uM treated for 9 days by optical microscopic analysis. Format: functional, cell-based. Conditions: time 9.0 day. The procedure, abridged:
as §2

In experiment [15] the test system is MDA-MB-468. Briefly: Downregulation of CENPK mRNA expression in human MDA-MB-468 cells at 10 uM incubated for 48 hrs by qRT-PCR analysis. It is filed as functional, cell-based. Put shortly: as §1
Experiment [16] concerns MDA-MB-468. Briefly: Downregulation of ARL6IP mRNA expression in human MDA-MB-468 cells at 10 uM incubated for 48 hrs by qRT-PCR analysis. It is filed as functional, cell-based. Put shortly:
as §1

Experiment [17] concerns NCI-H1299. As to the kind of experiment: Downregulation of CEP76 mRNA expression in human NCI-H1299 cells at 10 uM incubated for 48 hrs by qRT-PCR analysis. Format: functional, cell-based. The procedure, abridged:
as §1

For experiment [18], the system named is A549. As to the kind of experiment: Downregulation of CEP76 mRNA expression in human A549 cells at 10 uM incubated for 48 hrs by qRT-PCR analysis. It is filed as functional, cell-based. Put shortly: as §1
In experiment [19] the test system is A549. Briefly: Downregulation of ARL6IP mRNA expression in human A549 cells at 10 uM incubated for 48 hrs by qRT-PCR analysis. Format: functional, cell-based. Put shortly:
as §1

Experiment [20] has as its system MDA-MB-468. As to the kind of experiment: Downregulation of TACC3 mRNA expression in human MDA-MB-468 cells at 10 uM incubated for 48 hrs by qRT-PCR analysis. Format: functional, cell-based. The procedure, abridged:
as §1

Experiment [21] deals with A549. Briefly: Downregulation of CENPK mRNA expression in human A549 cells at 10 uM incubated for 48 hrs by qRT-PCR analysis. It is filed as functional, cell-based. Put shortly:
as §1

Experiment [22] relates to A549. As to the kind of experiment: Downregulation of […] mRNA expression in human A549 cells at 10 uM incubated for 48 hrs by qRT-PCR analysis. Format: functional, cell-based. Put shortly:
as §1

Experiment [23] has as its target Protein cereblon/Histone-lysine N-methyltransferase EZH2 (Homo sapiens) (UniProt Q15910+Q96SW2). As to the kind of experiment: PROTAC activity at CRBN E3 ligase/EZH2 in PRC2 complex in human WSUDLCL2 cells assessed as reduction in H3K27me3 level at 1 uM incubated for 48 hrs by Western blot analysis. It is filed as cell-based. The procedure, abridged:
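WSU-DLCL-2 cells treated 48 h (1 μM for the single-concentration screen), lysed; SDS-PAGE, nitrocellulose transfer, 5% milk block, primary antibody 4 °C overnight, chemiluminescence. Bands quantified by densitometry, normalized to GAPDH, expressed relative to DMSO-treated cells; mean ± SD of three independent experiments, t-test.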
A general note: Immunoblotting shows a protein as a band on a membrane.

Chain of Protein cereblon/Histone-lysine N-methyltransferase EZH2 (Homo sapiens) (Q15910 whole entry, looked up): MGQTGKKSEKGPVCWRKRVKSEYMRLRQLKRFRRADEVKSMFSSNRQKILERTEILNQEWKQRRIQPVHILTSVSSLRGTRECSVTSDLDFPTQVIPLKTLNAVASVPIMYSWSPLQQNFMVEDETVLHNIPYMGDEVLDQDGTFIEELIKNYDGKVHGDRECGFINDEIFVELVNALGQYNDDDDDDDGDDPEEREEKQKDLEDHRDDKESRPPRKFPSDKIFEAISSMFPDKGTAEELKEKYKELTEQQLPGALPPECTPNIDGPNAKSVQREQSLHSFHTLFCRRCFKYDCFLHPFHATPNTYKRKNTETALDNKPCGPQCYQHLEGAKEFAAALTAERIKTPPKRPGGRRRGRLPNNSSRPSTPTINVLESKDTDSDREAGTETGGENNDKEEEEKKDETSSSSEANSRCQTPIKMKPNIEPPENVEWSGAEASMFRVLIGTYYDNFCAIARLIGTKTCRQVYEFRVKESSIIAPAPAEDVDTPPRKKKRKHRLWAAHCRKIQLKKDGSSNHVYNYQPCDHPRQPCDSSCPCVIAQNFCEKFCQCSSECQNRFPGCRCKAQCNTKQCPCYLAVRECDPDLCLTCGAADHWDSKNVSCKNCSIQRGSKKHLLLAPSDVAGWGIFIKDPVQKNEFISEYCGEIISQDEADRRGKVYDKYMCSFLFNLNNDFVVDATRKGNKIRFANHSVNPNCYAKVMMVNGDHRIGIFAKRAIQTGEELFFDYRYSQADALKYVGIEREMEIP
Chain of Protein cereblon/Histone-lysine N-methyltransferase EZH2 (Homo sapiens) (Q96SW2 whole entry, looked up): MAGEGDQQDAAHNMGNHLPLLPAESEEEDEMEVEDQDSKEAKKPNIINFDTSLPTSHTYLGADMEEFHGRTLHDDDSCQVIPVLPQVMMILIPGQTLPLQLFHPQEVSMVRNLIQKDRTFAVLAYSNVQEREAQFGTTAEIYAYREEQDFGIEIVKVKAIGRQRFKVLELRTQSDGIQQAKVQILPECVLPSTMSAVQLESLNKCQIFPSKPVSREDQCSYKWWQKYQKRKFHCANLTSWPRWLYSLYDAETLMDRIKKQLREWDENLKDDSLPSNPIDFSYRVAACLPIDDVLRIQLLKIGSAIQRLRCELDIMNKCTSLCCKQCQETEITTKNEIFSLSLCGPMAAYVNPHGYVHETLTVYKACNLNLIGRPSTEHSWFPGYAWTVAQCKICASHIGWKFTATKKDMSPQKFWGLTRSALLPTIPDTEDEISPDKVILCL
Chain of Histone-lysine N-methyltransferase EZH2 (Q15910 whole entry): as the sequence (Q15910 whole entry, looked up) above

For the compound `CC[C@H](C)n1cc(C)c2c(C(=O)NCc3c(C)cc(C)[nH]c3=O)cc(-c3ccc(N4CCN(CCCCCOc5cccc6c5C(=O)N(C5CCC(=O)NC5=O)C6=O)CC4)nc3)cc21` (stereo not given in full), the concentration for half-maximal inhibition (IC50) in [1] stood at 5.8 nM.

Consider `CCN(c1cc(-c2ccc(CN3CCN(CCCCCOc4cccc5c4C(=O)N(C4CCC(=O)NC4=O)C5=O)CC3)cc2)cc(C(=O)NCc2c(C)cc(C)[nH]c2=O)c1C)C1CCOCC1` (stereo not given), for which inhibition in experiment [1] was half-maximal at 4.5 nM (IC50).

On to `CCN(c1cc(-c2ccc(CN3CCOCC3)cc2)cc(C(=O)NCc2c(C)cc(C)[nH]c2=O)c1C)C1CCOCC1`, for which the outcome in [2], in experiment [4], in [5], in [6], in experiment [7] and in [8] was inactive. Also, the outcome in experiment [9], in experiment [10], in experiment [11], in experiment [12], in experiment [13] and in experiment [14] was inactive. Further, the result in experiment [15], in [16], in experiment [17], in experiment [18], in experiment [19] and in [20] was inactive. For the same compound, the outcome in experiment [21] and in [22] was inactive. Besides, the outcome in [3] was Active.

In experiment [1], `CCN(c1cc(-c2ccc(CN3CCN(CCCCCCCCCCCCOc4cccc5c4C(=O)N(C4CCC(=O)NC4=O)C5=O)CC3)cc2)cc(C(=O)NCc2c(C)cc(C)[nH]c2=O)c1C)C1CCOCC1` (stereo not given) gave an IC50 of 53 nM.

Regarding `CC[C@H](C)n1cc(C)c2c(C(=O)NCc3c(C)cc(C)[nH]c3=O)cc(-c3ccc(N4CCN(CCCCCCCCOc5cccc6c5C(=O)N(C5CCC(=O)NC5=O)C6=O)CC4)nc3)cc21` (stereo not given in full), it took 7.3 nM to reach half-maximal inhibition in experiment [1] (IC50). For the same compound, the result in [23] was Active.

With `CCN(c1cc(-c2ccc(CN3CCN(CCCCCCCCOc4cccc5c4C(=O)N(C4CCC(=O)NC4=O)C5=O)CC3)cc2)cc(C(=O)NCc2c(C)cc(C)[nH]c2=O)c1C)C1CCOCC1` (stereo not given), the IC50 in [1] was determined as 3.4 nM. Further, the outcome in experiment [23] was Active.

Compound `CC[C@H](C)n1cc(C)c2c(C(=O)NCc3c(C)cc(C)[nH]c3=O)cc(-c3ccc(N4CCN(CCCCOc5cccc6c5C(=O)N(C5CCC(=O)NC5=O)C6=O)CC4)nc3)cc21` (stereo not given in full) registered an IC50 in experiment [1] of 5.5 nM.

For the compound `CCN(c1cc(-c2ccc(CN3CCN(CCCCCCCCCCOc4cccc5c4C(=O)N(C4CCC(=O)NC4=O)C5=O)CC3)cc2)cc(C(=O)NCc2c(C)cc(C)[nH]c2=O)c1C)C1CCOCC1` (stereo not given), half-maximal inhibition in experiment [1] (IC50) required 17 nM. In addition, the result in experiment [23] was Active.

The compound `CCN(c1cc(-c2ccc(CN3CCN(CCCCCCCCCOc4cccc5c4C(=O)N(C4CCC(=O)NC4=O)C5=O)CC3)cc2)cc(C(=O)NCc2c(C)cc(C)[nH]c2=O)c1C)C1CCOCC1` (stereo not given) returned an IC50 in experiment [1] of 15 nM. In [23], the result was Active.

`CC[C@H](C)n1cc(C)c2c(C(=O)NCc3c(C)cc(C)[nH]c3=O)cc(-c3ccc(N4CCN(CCCCCCCCCCOc5cccc6c5C(=O)N(C5CCC(=O)NC5=O)C6=O)CC4)nc3)cc21` (stereo not given in full) showed an IC50 in experiment [1] of 144 nM. Besides, in experiment [23], the result was Active.
